Consider twelve compounds from PMC4593509 (Medicinal chemistry research : an international journal for …, 2015).

The subject of data set [1] is NCI-H460. Nature of the data set: MTT assay, cell viability after 72 h. As to conditions: Homo sapiens, NCI-H460, 72 h, read-out: IC50 (at day 3). It counts as cell-based, human. Put shortly: (§1)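 Cells were kept in RPMI-1640 with 10% FBS at 37 °C and 5% CO₂, grown to confluency, seeded at 5,000–7,000 per well, and incubated 24 h. Medium was replaced with medium holding test compound, diluted from a 1% DMSO/water suspension, in six replicates each in triplicate. After 72 h, MTT in PBS was added for 4 h. Medium was then removed, formazan dissolved in DMSO, and OD read at 540 nm.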
On the technique in general: Tetrazolium dyes change colour on reduction, which living cells bring about.

The test system of data set [2] is NSCLC cell lines NCI-H460, NCI-H1975, and HCC827. Put plainly: MTT assay, values stated for the whole panel of NSCLC cell lines. It counts as cell-based, human. The settings on record: Homo sapiens, 72 h, read-out: IC50 values against the panel of cancer cell lines. A digest of the protocol:
as §1

In data set [3] the test system is HCC827. Put plainly: MTT assay, cell viability after 72 h. The settings on record: Homo sapiens, HCC827, 72 h, read-out: IC50 (at day 3). It counts as cell-based, human. A digest of the protocol:
as §1

Data set [4] is described as follows: Water solubility from a filtered saturated solution, by weight. It counts as physicochemical. The settings on record: water, thermodynamic from solid.
The subject of data set [5] is NCI-H1975. Nature of the data set: MTT assay, cell viability after 72 h. In kind it is cell-based, human. The settings on record: Homo sapiens, NCI-H1975, 72 h, read-out: IC50 (at day 3). A digest of the protocol:
as §1

The test system of data set [6] is NCI-H460 cell line. Nature of the data set: Annexin V. It counts as cell-based, human. As to conditions: H460 cells, treatment 6 h; IC23 and cisplatin at 40 μM. Put shortly: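 NCI-H460 cells were seeded at 1×10^5 per well and left to adhere overnight. Test compound or cisplatin (40 µM) was diluted into medium from a 1% DMSO/water solution, and untreated controls got fresh medium, with 2 wells per treatment. After exposure, cells were washed twice in cold PBS and stained with FITC-Annexin V and PI in 1× binding buffer for 15 min at room temperature in the dark. Imaging used fluorescence microscopy at 10× and 20×.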

What is called IC50 is the concentration at which inhibition is half-maximal. What is called solubility is the concentration that dissolves in the medium under given conditions. Low readings indicate a poorly soluble substance, high ones a readily soluble substance.

With `CCn1c[n+](Cc2ccc3ccccc3c2)c(Cl)c1Cl.[Br-]` [Compound 1, 4,5-dichloro-1-ethyl-3-(naphthalen-2-ylmethyl)-imidazolium bromide], the IC50 was 26 µM in data set [1], not below 19 µM in data set [2], more than 30 µM in data set [3] and more than 30 µM in data set [5]. Moreover, the solubility in data set [4] came out at 13500 µg/mL.
For the compound `CCCn1c[n+](Cc2ccc3ccccc3c2)c(Cl)c1Cl.[Br-]` [Compound 2, 4,5-dichloro-3-(naphthalen-2-ylmethyl)-1-propylimidazolium bromide], the IC50 in data set [1] was 19 µM; in data set [2] it was not below 19 µM; in data set [3], more than 30 µM; in data set [5] it was 22 µM. For the same compound, in data set [4], the solubility amounted to 5200 µg/mL.
In the same order, the values of `CC(C)n1c[n+](Cc2ccc3ccccc3c2)c(Cl)c1Cl.[Br-]` [Compound 3, 4,5-dichloro-1-isopropyl-3-(naphthalen-2-ylmethyl)imidazolium bromide] are more than 30 µM, not below 19 µM, more than 30 µM, 20 µM and 10800 µg/mL.
Consider `CCCCn1c[n+](Cc2ccc3ccccc3c2)c(Cl)c1Cl.[Br-]` [Compound 4, 1-butyl-4,5-dichloro-3-(naphthalen-2-ylmethyl)-imidazolium bromide], for which the half-inhibitory concentration (IC50) in data set [1] amounted to 13 µM; in data set [3], 12 µM; in data set [5], 10 µM. In data set [4], this compound yielded a solubility of 5700 µg/mL.
For the compound `CCCCCn1c[n+](Cc2ccc3ccccc3c2)c(Cl)c1Cl.[Br-]` [Compound 5, 4,5-dichloro-3-(naphthalen-2-ylmethyl)-1-pentylimidazolium bromide], the IC50 was 10 µM in data set [1], 10 to 12 µM in data set [2], 12 µM in data set [3] and 12 µM in data set [5]. Besides, in data set [4], the solubility worked out at 3100 µg/mL.
On to `CCCCCCn1c[n+](Cc2ccc3ccccc3c2)c(Cl)c1Cl.[Br-]` [Compound 6, 4,5-dichloro-1-hexyl-3-(naphthalen-2-ylmethyl)-imidazolium bromide], for which the IC50 in data set [1] is 5 µM; in data set [2] it was not above 10 µM; in data set [3], 8 µM; in data set [5] it was 5 µM. In data set [4], the solubility was found to be 1400 µg/mL.
For `CCCCCCCn1c[n+](Cc2ccc3ccccc3c2)c(Cl)c1Cl` [Compound 7, 4,5-dichloro-1-heptyl-3-(naphthalen-2-ylmethyl)-imidazolium bromide], the IC50 is 6 µM in data set [1], not above 10 µM in data set [2], 6 µM in data set [3] and 4 µM in data set [5].
For the compound `CCCCCCCCCn1c[n+](Cc2ccc3ccccc3c2)c(Cl)c1Cl.[Br-]` [Compound 8, 4,5-dichloro-3-(naphthalen-2-ylmethyl)-1-nonylimidazolium bromide], the IC50 is 10 µM in data set [1], not above 10 µM in data set [2], 3 µM in data set [3] and 3 µM in data set [5]. The solubility in data set [4] worked out at 300 µg/mL.
In the case of `CCCCCCCCCCCCn1c[n+](Cc2ccc3ccccc3c2)c(Cl)c1Cl` [Compound 9, 4,5-dichloro-1-dodecyl-3-(naphthalen-2-ylmethyl)-imidazolium bromide], the concentration for half-maximal inhibition (IC50) in data set [1] is 5 µM; in data set [2], not above 10 µM; in data set [5], 4 µM.
With `Clc1c(Cl)[n+](Cc2ccccc2)cn1Cc1ccccc1` [Compound 10, 1,3-dibenzyl-4,5-dichloroimidazolium bromide], the 50% inhibitory concentration (IC50) in data set [1], in data set [3] and in data set [5] was more than 30 µM each time.
With `Clc1c(Cl)[n+](Cc2ccc3ccccc3c2)cn1Cc1ccccc1` [Compound 11, 1-benzyl-4,5-dichloro-3-(naphthalen-2-ylmethyl)-imidazolium bromide], the 50% inhibitory concentration (IC50) is 15 µM in data set [1], 12 to 15 µM in data set [2], 15 µM in data set [3] and 12 µM in data set [5].
With `[Br-].c1ccc2cc(Cn3cc[n+](Cc4ccc5ccccc5c4)c3)ccc2c1` [Compound 12, 1,3-bis(naphthalen-2-ylmethyl)imidazolium bromide], in data set [6], the “stage of apoptosis (Annexin V / PI)” value is recorded as “early stages of apoptosis”. For the same compound, the IC50 is 4 µM in data set [1], 9 µM in data set [3] and 6 µM in data set [5].
